Experimental data taken from ChEMBL document CHEMBL1127382, “Synthesis of N-acetylglucosamine-modified ara-C and its effect on ovarian cancer cells” (1994).

Tests used:
Format in all cases: functional
[1] = system: G-401; test: Tested in vitro against human ovarian cancer cells (G-401) for anticancer activity at dose 0 uM (Cell number 1*10 e-4)
Procedure, shortened: (§1)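 G-401 human ovarian cancer cells seeded at 5 × 10^4 cells/mL in serum-free medium, with or without compound at 0–100 μM. Cultured 3 days at 37 °C under 5% CO₂. Living cells were counted by trypan blue dye exclusion and reported as cell number (×10^-4).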

[2] = system: G-401; test: Tested in vitro against human ovarian cancer cells (G-401) for anticancer activity at dose 1 uM (Cell number 1*10 e-4); procedure, shortened: as §1
[3] = system: G-401; test: Tested in vitro against human ovarian cancer cells (G-401) for anticancer activity at dose 10 uM (Cell number 1*10 e-4); procedure, shortened: as §1
[4] = system: G-401; test: Tested in vitro against human ovarian cancer cells (G-401) for anticancer activity at dose 100 uM (Cell number 1*10 e-4); procedure, shortened: as §1
[5] = system: G-401; test: Tested in vitro against human ovarian cancer cells (G-401) for anticancer activity at dose 0 uM in presence of + beta galactosidase (Cell number 1*10 e-4)
Procedure, shortened: (§2)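 G-401 human ovarian cancer cells seeded at 5 × 10^4 cells/mL in serum-free medium with compound (0–100 μM) plus E. coli β-galactosidase at 1 unit/mL. Cultured 3 days at 37 °C under 5% CO₂. Viable cells were counted by trypan blue exclusion and reported as cell number (×10^-4).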

[6] = system: G-401; test: Tested in vitro against human ovarian cancer cells (G-401) for anticancer activity at dose 1 uM in presence of + beta galactosidase (Cell number 1*10 e-4); procedure, shortened: as §2
[7] = system: G-401; test: Tested in vitro against human ovarian cancer cells (G-401) for anticancer activity at dose 10 uM in presence of + beta galactosidase (Cell number 1*10 e-4); procedure, shortened: as §2
[8] = system: G-401; test: Tested in vitro against human ovarian cancer cells (G-401) for anticancer activity at dose 100 uM in presence of + beta galactosidase (Cell number 1*10 e-4); procedure, shortened: as §2

Compound	Cell number [1]	Cell number [2]	Cell number [3]	Cell number [4]	Cell number [5]	Cell number [6]	Cell number [7]	Cell number [8]
Nc1ccn([C@@H]2O[C@H](CO)[C@@H](O)[C@@H]2O)c(=O)n1 [CYTARABINE]	55	0	0	0				
Nc1ccn([C@@H]2O[C@H](CO[C@@H]3O[C@H](CO)[C@H](O)[C@H](O)[C@H]3O)[C@@H](O)[C@@H]2O)c(=O)n1	55	41	38	56	46	15	6	2
